Test results from ChEMBL document CHEMBL1126613, “Centrally acting serotonergic agents. Synthesis and structure-activity relationships of C-1- or C-3-substituted derivatives of 8-hydroxy-2-(di-n-propylamino)tetralin” (J Med Chem, 1993).
“And” between values parts separate entries of the source, which are not always exact repeats. Identical values can stand only once.

How the values were obtained:
Mus musculus [1] = test: Tested in vivo for the effective dose administered orally in mouse hypothermia assay; format: functional; settings: po
Outline: (§1)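 Charles River CF-1 mice (18-22 g, 4 per dose), housed individually 20 min before testing. Rectal temperature taken before dosing and 20 min after (sc 0.1 mL; oral 0.2 mL by gavage needle). A drop of ≥2 °F counted as positive. Doses started at 30 mg/kg and fell by half-log until 0/4 responded.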

Mus musculus [2] = test: In vivo effective dose administered subcutaneously in mouse hypothermia assay.; format: functional; settings: sc; outline: as §1
Mus musculus [3] = test: Behavioral time in mouse face to face assay at 0.3 umol/kg administered perorally; format: functional
Outline: (§2)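 Male CF-1 mice (Charles River, 19-29 g), 8 pairs per dose, dosed sc, ip or orally in 0.25% methylcellulose or 0.1% citric acid; 30 min absorption housed with familiar partner. Pairs from different home cages placed in small litter-floored cage; face-to-face interaction duration scored visually for 3 min. Wilcoxon rank sum (two-tailed) vs daily control, p < 0.05.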

Mus musculus [4] = test: Behavioral time in mouse face to face assay at 0 umol/kg administered perorally; format: functional; outline: as §2
Rattus norvegicus [5] = test: Effect on the synthesis rate of dopamine (DOPA) accumulation at the dose of 9.7 umol/kg in the rat ventral limbic brain region; format: functional, Limbic system
Outline: (§3)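 Male Sprague-Dawley rats dosed sc with drug or vehicle at time zero. NSD 1015 (100 mg/kg ip) given 15 min later to block aromatic decarboxylase. Brain DOPA and 5-HTP measured by electrochemical detection with peak integration. Expressed as percent change from NSD 1015 plus saline controls. Control and test groups N = 6 each, compared by unpaired t test.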

Rattus norvegicus [6] = test: Effect on the synthesis rate of 5 HTP accumulation at the dose of 9.7 umol/kg in the rat ventral limbic brain region; format: functional, Limbic system; outline: as §3
Mus musculus [7] = test: In vivo effective dose administered orally in mouse hypothermia assay (approximate ED50).; format: functional; settings: po; outline: as §1
Mus musculus [8] = test: Tested in vivo for the maximum temperature decrease in mouse hypothermia assay.; format: functional
Outline: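 CF-1 mice (18-22 g, 4 per dose), dosed sc or orally. Rectal temperature measured before dosing and 20 min after. The mean maximum temperature drop (°F) at 20 min after any dose is recorded as an efficacy index.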

Felis catus [9] = species on record: Felis catus; test: Maximum decrease observed; format: functional; parameters: unit not given here
Felis catus [10] = test: Maximum decrease on arterial blood pressure at 1 mg/kg; format: functional
Outline: (§4)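 Adult cats (2.5-4.0 kg) anesthetized with ketamine 11 mg/kg im, then chloralose 80 mg/kg iv. Femoral artery cannulated for blood pressure, femoral vein for drug. Ventilated, paralyzed with gallamine 4 mg/kg iv, rectal temperature held at 37-38 °C. Cumulative iv doses given at 20-min intervals. Maximum decrease reported following a 1 mg/kg iv dose.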

Felis catus [11] = test: (§5) Dose on arterial blood pressure (BP) in anesthetized cat; format: functional; outline: as §4
Felis catus [12] = species on record: Felis catus; test: Dose at which the SND has been reduced to 50% of the pretreatment value; format: functional
Outline: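 Adult cats (2.5-4.0 kg), ketamine 11 mg/kg im then chloralose 80 mg/kg iv, ventilated, gallamine-paralyzed, rectal temperature 37-38 °C. Sympathetic nerve discharge quantified by cumulative integration. Cumulative iv doses were given at 20-min intervals. Value is the dose reducing discharge to 50% of pretreatment.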

Mus musculus [13] = test: Behavioral time in mouse face to face assay at 32.5 umol/kg administered perorally; format: functional; outline: as §2
Mus musculus [14] = test: Behavioral time in mouse isolation-induced aggression assay at 9.7 umol/kg administered perorally; format: functional
Outline: (§6)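 Male CF-1 mice. Residents were isolated singly for at least 1 month; group-housed intruders were kept 4-6/cage. Mice weighed 28-30 g at first test. Residents got drug ip or orally in 0.25% methylcellulose or 0.1% citric acid 30 min before an untreated intruder was introduced. Latency to fighting was recorded, capped at 600 s. Dosing was blind, 6/group (vehicle n = 12), Wilcoxon rank sum.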

Mus musculus [15] = test: Behavioral time in mouse face to face assay at 3.2 umol/kg administered perorally; format: functional; outline: as §2
Mus musculus [16] = test: Behavioral time in mouse isolation-induced aggression assay at 0 umol/kg administered perorally; format: functional; outline: as §6
Mus musculus [17] = test: Behavioral time in mouse isolation-induced aggression assay at 32.5 umol/kg administered perorally; format: functional; outline: as §6
Rattus norvegicus [18] = test: Effect on the synthesis rate of dopamine (DOPA) accumulation at the dose of 3.2 umol/kg in the rat ventral limbic brain region; format: functional, Limbic system; outline: as §3
Rattus norvegicus [19] = test: Effect on the synthesis rate of 5 HTP accumulation at the dose of 3.2 umol/kg in the rat ventral limbic brain region; format: functional, Limbic system; outline: as §3
Rattus norvegicus [20] = species on record: Rattus norvegicus; test: Effect on the synthesis rate of dopamine (DOPA) accumulation at the dose of […] in the rat ventral limbic brain region; format: functional, Limbic system
Rattus norvegicus [21] = species on record: Rattus norvegicus; test: Effect on the synthesis rate of 5 HTP accumulation at the dose of […] in the rat ventral limbic brain region; format: functional, Limbic system
Felis catus [22] = test: Effect on arterial blood pressure (BP) in anesthetized cat; format: functional; outline: as §4
Felis catus [23] = test: as §5; format: functional; remark: listed apart in the source
Mus musculus [24] = test: Behavioral time in mouse face to face assay at 30 umol/kg administered subcutaneously; format: functional
Outline: (§7)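 Male CF-1 mice (19-29 g), 8 pairs per dose, dosed sc, ip or orally in 0.25% methylcellulose or 0.1% citric acid. Pairs from the same home cage are held together for 30 min. Pairs from different cages are then placed in a small litter-floored cage, and face-to-face interaction is timed visually for 3 min. Comparison with the daily control by two-tailed Wilcoxon rank sum, p<0.05.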

Mus musculus [25] = test: Behavioral time in mouse face to face assay at 30 umol/kg administered subcutaneously (*P<0.05); format: functional; outline: as §7
Mus musculus [26] = test: Behavioral time in mouse face to face assay at 3.0 umol/kg administered subcutaneously; format: functional; outline: as §7
Mus musculus [27] = test: Behavioral time in mouse isolation-induced aggression behavioral assay at 30 umol/kg administered intraperitoneally (*P<0.05); format: functional
Outline: (§8)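 Isolated male CF-1 resident mice, housed singly ≥1 month and weighing 28-30 g at testing, were dosed ip or orally in 0.25% methylcellulose or 0.1% citric acid. Dosing was blind, 6 per group (n=12 vehicle). After 30 min an untreated group-housed intruder was introduced. Latency to fighting was recorded, capped at 600 s. Residents rested ≥3 days before reuse. Wilcoxon rank sum.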

Mus musculus [28] = test: Behavioral time in mouse isolation-induced aggression behavioral assay at 9.1 umol/kg administered intraperitoneally (*P<0.05); format: functional; outline: as §8
Mus musculus [29] = test: Behavioral time in mouse face to face assay at dose of 0 umol/kg administered; format: functional; outline: as §7
Mus musculus [30] = test: Behavioral time in mouse isolation-induced aggression assay 0 umol/kg administered intraperitoneally; format: functional; outline: as §8
Mus musculus [31] = test: Behavioral time in mouse isolation-induced aggression assay 0.3 umol/kg administered intraperitoneally; format: functional; outline: as §8
Mus musculus [32] = test: Behavioral time in mouse isolation-induced aggression assay at 0 umol/kg administered intraperitoneally; format: functional; outline: as §8
Mus musculus [33] = test: Behavioral time in mouse isolation-induced aggression assay at 0.9 umol/kg administered intraperitoneally; format: functional; outline: as §8
Mus musculus [34] = test: Behavioral time in mouse isolation-induced aggression assay at 3.0 umol/kg administered intraperitoneally (*P<0.05); format: functional; outline: as §8
Rattus norvegicus [35] = test: Effect on the synthesis rate of dopamine (DOPA) accumulation at the dose of 3.0 umol/kg in the rat ventral limbic brain region; format: functional, Limbic system
Outline: (§9)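 Male Sprague-Dawley rats were given test drug or vehicle sc at time zero, then NSD 1015 (100 mg/kg ip) 15 min later. DOPA and 5-HTP were measured electrochemically by peak integration. Results are expressed as percent change from NSD 1015 plus saline controls. Groups of 6 vs control 6, unpaired t test.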

Rattus norvegicus [36] = test: Effect on the synthesis rate of dopamine (DOPA) accumulation at the dose of 0.3 umol/kg in the rat ventral limbic brain region; format: functional, Limbic system; outline: as §9
Rattus norvegicus [37] = test: Effect on the synthesis rate of 5 HTP accumulation at the dose 0.3 umol/kg in the rat ventral limbic brain region; format: functional, Limbic system; outline: as §9
Rattus norvegicus [38] = test: Effect on the synthesis rate of 5 HTP accumulation at the dose of 3.0 umol/kg in the rat ventral limbic brain region (*P<0.05); format: functional, Limbic system; outline: as §9

CCCN[C@@H]1CCc2cccc(OC)c2[C@H]1CC1CC1
ED50 (Mus musculus [1]): 99 µmol/kg | ED50 (Mus musculus [2]): 13 µmol/kg | Time (Mus musculus [3]): 1.5 s | Time (Mus musculus [4]): 2 s and 5 s | Change (Rattus norvegicus [5]): 18.7% | Change (Rattus norvegicus [6]): -43.7%

COc1cccc2c1[C@H](CC1CC1)[C@H](NCC1CC1)CC2
ED50 (Mus musculus [7]): > 93 µmol/kg | ED50 (Mus musculus [2]): 23 µmol/kg | TMP.decrease (Mus musculus [8]): 6.8 degrees F

C=CCN[C@@H]1CCc2cccc(OC)c2[C@@H]1CC1CC1
ED50 (Mus musculus [2]): 32 µmol/kg | TMP.decrease (Mus musculus [8]): 7.1 degrees F

C=CCN(CCC)[C@@H]1CCc2cccc(OC)c2C1=C
Max decrease (Felis catus [9]): 20 | Max decrease (Felis catus [10]): 51 | BP (Felis catus [11]): 59% | ED50 (Felis catus [12]): 0.91 µmol/kg | ED50 (Mus musculus [2]): > 97 µmol/kg | Time (Mus musculus [13]): 2.5 s | Time (Mus musculus [3]): 1.9 s | Time (Mus musculus [14]): 61 s | Time (Mus musculus [15]): 1.9 s | Time (Mus musculus [16]): 56 s | Time (Mus musculus [17]): 416 s | Time (Mus musculus [4]): 0.7 s | TMP.decrease (Mus musculus [8]): 3.6 degrees F | Change (Rattus norvegicus [18]): -36% | Change (Rattus norvegicus [19]): -52%

CCC[C@H]1c2c(cccc2OC)CC[C@H]1N(CCC)CCC
Max decrease (Felis catus [10]): 87 | Max decrease (Felis catus [11]): 137 | ED50 (Felis catus [12]): > 2.94 µmol/kg | ED50 (Mus musculus [2]): 51 µmol/kg | TMP.decrease (Mus musculus [8]): 2.8 degrees F | Change (Rattus norvegicus [20]): -14% | Change (Rattus norvegicus [21]): -3.9%

C=CCN[C@@H]1CCc2cccc(OC)c2[C@H]1CC1CC1 (relative stereo)
ED50 (Mus musculus [7]): > 97 µmol/kg | ED50 (Mus musculus [2]): 24 µmol/kg | TMP.decrease (Mus musculus [8]): 6.2 degrees F

C=CCN[C@@H]1CCc2cccc(OC)c2[C@H]1CC=C (relative stereo)
Max decrease (Felis catus [9]): 10 | Max decrease (Felis catus [10]): 45 | BP (Felis catus [11]): 59% | ED50 (Felis catus [12]): 1.19 µmol/kg | ED50 (Mus musculus [1]): 79 µmol/kg | ED50 (Mus musculus [2]): 5.9 µmol/kg | TMP.decrease (Mus musculus [8]): 11.5 degrees F and 6.6 degrees F

C=CC[C@@H]1c2c(cccc2OC)CC[C@H]1NCC1CC1 (relative stereo)
Max decrease (Felis catus [9]): 21 | Max decrease (Felis catus [10]): 46 | BP (Felis catus [22]): 65% | ED50 (Felis catus [12]): 0.81 µmol/kg | ED50 (Mus musculus [1]): > 97 µmol/kg | ED50 (Mus musculus [2]): 10 µmol/kg | TMP.decrease (Mus musculus [8]): 11.5 degrees F

CCCN(CCC)C1CCc2cccc(O)c2C1 (configuration not stated) [8-OH-DPAT]
Max decrease (Felis catus [9]): 2 | Max decrease (Felis catus [10]): 57 | BP (ED50) (Felis catus [23]): 66% | ED50 (Felis catus [12]): 0.03 µmol/kg | ED50 (Mus musculus [1]): 9.7 µmol/kg | ED50 (Mus musculus [2]): 1 µmol/kg | Time (Mus musculus [24]): 5 s | Time (Mus musculus [25]): 4.4 s | Time (Mus musculus [26]): 1.6 s | Time (Mus musculus [27]): 351 s | Time (Mus musculus [28]): 437 s | Time (Mus musculus [29]): 1.1 s | Time (Mus musculus [30]): 6 s | Time (Mus musculus [31]): 11 s | Time (Mus musculus [32]): 177 s | Time (Mus musculus [33]): 20 s | Time (Mus musculus [34]): 310 s | TMP.decrease (Mus musculus [8]): 7.2 degrees F and 7.5 degrees F | Change (Rattus norvegicus [35]): 3.2% | Change (Rattus norvegicus [36]): 16% | Change (Rattus norvegicus [37]): -37% | Change (Rattus norvegicus [38]): -48%
